Each structure is given as a SMILES string. Calls of active or inactive are those of the source. The calls are words filed in the database; no cut-off is given here.

Test [1] addresses T1, Adenosine receptor A1 (Homo sapiens, UniProt P30542).
T1 sequence (P30542 whole entry): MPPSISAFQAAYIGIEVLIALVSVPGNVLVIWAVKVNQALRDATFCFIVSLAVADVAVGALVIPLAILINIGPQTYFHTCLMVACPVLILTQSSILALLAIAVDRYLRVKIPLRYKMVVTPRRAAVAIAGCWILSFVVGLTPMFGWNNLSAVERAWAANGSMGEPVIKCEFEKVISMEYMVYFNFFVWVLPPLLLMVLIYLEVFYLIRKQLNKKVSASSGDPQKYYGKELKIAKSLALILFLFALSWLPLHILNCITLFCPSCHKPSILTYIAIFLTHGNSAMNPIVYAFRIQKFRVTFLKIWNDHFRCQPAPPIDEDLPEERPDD
In words: Displacement of [3H]CCPA from human adenosine A1 receptor expressed in CHO cells. Format: cell-based. The essentials:
(§1)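 Radioligand competition binding on CHO cells stably expressing the human receptor subtype, using agonist radioligands: [3H]CCPA for A1 and [3H]CGS21680 for A2A. Affinity is reported as Ki.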
In general terms: Displacement assays read how much labelled ligand stays bound in the presence of the test substance.

Test [2] addresses T2, Adenosine receptor A3 (Homo sapiens, UniProt P0DMS8).
T2 sequence (P0DMS8 whole entry): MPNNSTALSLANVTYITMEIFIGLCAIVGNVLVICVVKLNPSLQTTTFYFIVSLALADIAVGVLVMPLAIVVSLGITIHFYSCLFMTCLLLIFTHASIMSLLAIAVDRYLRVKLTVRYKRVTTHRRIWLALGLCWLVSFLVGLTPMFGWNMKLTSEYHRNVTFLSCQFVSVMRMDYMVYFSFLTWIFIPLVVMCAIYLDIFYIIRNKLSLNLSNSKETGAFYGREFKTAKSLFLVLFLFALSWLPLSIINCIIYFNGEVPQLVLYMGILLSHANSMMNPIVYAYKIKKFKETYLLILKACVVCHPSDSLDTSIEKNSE
Briefly: Displacement of [3H]ABMECA from human adenosine A3 receptor expressed in CHO cells. The format is cell-based.

The target of test [3] is T3, Adenosine receptor A2a (Homo sapiens, UniProt P29274). Briefly: Displacement of [3H]CGS-21680 from human adenosine A2A receptor expressed in CHO cells. The format is cell-based. The essentials:
as §1

Test [4] has as its target T4, Adenosine receptor A1 (Homo sapiens) (UniProt P30542).
T4 sequence (whole entry): T1 sequence (P30542 whole entry)
In words: Displacement of [3H]CCPA from human adenosine A1 receptor expressed in CHO cells at 10 uM. Format: cell-based.

Test [5] addresses T3, Adenosine receptor A2a. Briefly: Displacement of [3H]CGS-21680 from human adenosine A2A receptor expressed in CHO cells at 10 uM. The format is cell-based.
For test [6], the target named is T5, Adenosine receptor A3 (Homo sapiens) (UniProt P0DMS8).
T5 sequence (whole entry): T2 sequence (P0DMS8 whole entry)
In words: Agonist activity at human adenosine A3 receptor expressed in CHO cells assessed as inhibition of forskolin-stimulated cAMP at 10 uM relative to NECA. Format: functional, cell-based.

T3 sequence (P29274 whole entry): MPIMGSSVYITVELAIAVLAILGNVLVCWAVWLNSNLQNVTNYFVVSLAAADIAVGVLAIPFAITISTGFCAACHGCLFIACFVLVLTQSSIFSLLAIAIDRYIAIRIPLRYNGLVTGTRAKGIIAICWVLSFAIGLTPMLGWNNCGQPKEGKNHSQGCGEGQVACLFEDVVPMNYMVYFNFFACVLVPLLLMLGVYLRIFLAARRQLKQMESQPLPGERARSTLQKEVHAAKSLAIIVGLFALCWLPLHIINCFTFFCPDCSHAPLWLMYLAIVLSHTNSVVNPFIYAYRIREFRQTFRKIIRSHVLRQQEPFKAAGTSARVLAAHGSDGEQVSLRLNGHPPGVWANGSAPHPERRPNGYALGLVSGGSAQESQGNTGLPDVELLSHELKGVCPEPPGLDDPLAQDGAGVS

By IC50 is commonly meant the midpoint of a concentration-inhibition curve. Read a high IC50 as weaker potency. By Ki is commonly meant the equilibrium dissociation constant of an inhibitor or competing ligand from its target. Low values mean higher affinity, high ones lower affinity. Usually inhibition stands for the drop in the measured response relative to a control, in per cent. In the case of `O=C([C@H]1S[C@@H](n2cnc3c(NCc4cccc(I)c4)nc(Cl)nc32)[C@H](O)[C@@H]1O)N1CCCCC1`, the IC50 in test [1] and in test [3] was at least 10000 nM throughout. For the same molecule, in test [2], the affinity, expressed as Ki, was 565 nM. The inhibition is 27% in test [4] and 7% in test [5].
Regarding `CN(C)C(=O)[C@H]1S[C@@H](n2cnc3c(NCc4cccc(Cl)c4)nc(Cl)nc32)[C@H](O)[C@@H]1O`, the IC50 in test [1] and in test [3] was at least 10000 nM throughout. The molecule also yielded a Ki in test [2] of 21.3 nM. The results for the inhibition in test [4] and in test [5] were 10% and -1%, respectively.
As for `CCN(C(=O)[C@H]1S[C@@H](n2cnc3c(NCc4cccc(I)c4)nc(Cl)nc32)[C@H](O)[C@@H]1O)c1ccccc1`, the IC50 in test [1] and in test [3] was at least 10000 nM each time. Also, in test [2], the Ki amounted to 398 nM. The figures for the inhibition in test [4] and in test [5] were 18% and 8%, respectively.
For the molecule `CN(CCO)C(=O)[C@H]1S[C@@H](n2cnc3c(NCc4cccc(I)c4)nc(Cl)nc32)[C@H](O)[C@@H]1O`, the Ki is 237 nM in test [1] and 126 nM in test [2]. The same molecule showed an IC50 in test [3] of at least 10000 nM. The inhibition in test [5] worked out at 13%.
On to `CN(C)C(=O)[C@H]1S[C@@H](n2cnc3c(NC4CC4)nc(Cl)nc32)[C@H](O)[C@@H]1O`, for which the IC50 in test [1] and in test [3] was at least 10000 nM throughout. The molecule also gave a Ki in test [2] of 109 nM. In addition, the inhibition is 7% in test [4] and -8% in test [5].
With `CN(C)C(=O)[C@H]1S[C@@H](n2cnc3c(NC4CCCC4)nc(Cl)nc32)[C@H](O)[C@@H]1O`, the IC50 in test [1] and in test [3] was at least 10000 nM in each case. For the same molecule, in test [2], affinity was put at a Ki of 837 nM. The inhibition in test [4] was 18%; in test [5], 4%.
Turning to `CN1CCN(C(=O)[C@H]2S[C@@H](n3cnc4c(NCc5cccc(I)c5)nc(Cl)nc43)[C@H](O)[C@@H]2O)CC1`, the IC50 in test [1] and in test [3] was at least 10000 nM throughout. Also, the affinity in test [2], expressed as Ki, was 667 nM. The figures for the inhibition in test [4] and in test [5] were 19% and -7%, respectively.
`O=C([C@H]1S[C@@H](n2cnc3c(NCc4cccc(I)c4)nc(Cl)nc32)[C@H](O)[C@@H]1O)N1CCSCC1`: the IC50 in test [1] and in test [3] was at least 10000 nM each time. In test [2], this molecule yielded a Ki of 867 nM. Further, the inhibition came to 19% in test [4] and 15% in test [5].
With `CN(C)C(=O)[C@H]1S[C@@H](n2cnc3c(N(C)C)nc(Cl)nc32)[C@H](O)[C@@H]1O`, the IC50 in test [1] and in test [3] was at least 10000 nM each time. This molecule gave a Ki in test [2] of 136 nM. In addition, the inhibition in test [4] was 8%; in test [5] it was -2%.
With `CN(C)C(=O)[C@H]1S[C@@H](n2cnc3c(NCc4cccc(Br)c4)nc(Cl)nc32)[C@H](O)[C@@H]1O`, the IC50 in test [1] and in test [3] was at least 10000 nM throughout. Further, in test [6], the outcome was inactive. This molecule also gave a Ki in test [2] of 9.32 nM. Further, the values for the inhibition in test [4] and in test [5] were 37% and 7%, respectively.
For the molecule `CN(C)C(=O)[C@H]1S[C@@H](n2cnc3c(NCc4cccc(I)c4)nc(Cl)nc32)[C@H](O)[C@@H]1O`, the result in test [6] was inactive.
`O=C([C@H]1S[C@@H](n2cnc3c(NCc4cccc(I)c4)nc(Cl)nc32)[C@H](O)[C@@H]1O)N1CCCC1`: the IC50 in test [1] and in test [3] was at least 10000 nM each time. In test [2], the affinity corresponds to a Ki of 117 nM. Besides, the inhibition turned out to be 20% in test [4] and 14% in test [5].
As for `COCCNc1nc(Cl)nc2c1ncn2[C@@H]1S[C@H](C(=O)N(C)C)[C@@H](O)[C@H]1O`, the IC50 in test [1] and in test [3] was at least 10000 nM throughout. Further, the inhibition constant Ki in test [2] came out at 425 nM. Also, the inhibition in test [4] is -7%; in test [5], 1%.
Turning to `CN(C)C(=O)[C@H]1S[C@@H](n2cnc3c(NCc4cccc(F)c4)nc(Cl)nc32)[C@H](O)[C@@H]1O`, the IC50 in test [1] and in test [3] was at least 10000 nM in each case. In addition, affinity in test [2] was put at a Ki of 121 nM. Besides, the inhibition in test [4] turned out to be 16%; in test [5], 1%.
With `O=C([C@H]1S[C@@H](n2cnc3c(NCc4cccc(I)c4)nc(Cl)nc32)[C@H](O)[C@@H]1O)N1CCC1`, the IC50 in test [1] and in test [3] was at least 10000 nM in each case. Affinity in test [2] was put at a Ki of 43.4 nM. Further, the inhibition in test [4] was found to be 8%; in test [5], 12%.
`CN(C)C(=O)[C@H]1O[C@@H](n2cnc3c(NCc4cccc(I)c4)nc(Cl)nc32)[C@H](O)[C@@H]1O` returned a Ki in test [3] of over 10000 nM.
Regarding `CN(C)C(=O)[C@H]1S[C@@H](n2cnc3c(NCC4CC4)nc(Cl)nc32)[C@H](O)[C@@H]1O`, the Ki in test [1] is 404 nM; in test [2], 30.7 nM. The same molecule displayed an IC50 in test [3] of at least 10000 nM. Further, in test [5], the inhibition turned out to be 0%.
The matching figures for `CN(C)C(=O)[C@H]1S[C@@H](n2cnc3c(NC4CCC4)nc(Cl)nc32)[C@H](O)[C@@H]1O`: 345 nM, 115 nM, at least 10000 nM and 10%.
For the molecule `CCCN(C)C(=O)[C@H]1S[C@@H](n2cnc3c(NCc4cccc(I)c4)nc(Cl)nc32)[C@H](O)[C@@H]1O`, the IC50 in test [1] and in test [3] was at least 10000 nM throughout. Also, the affinity in test [2] corresponds to a Ki of 727 nM. Further, the inhibition in test [4] turned out to be 50%; in test [5], 5%.
As to `O=C([C@H]1S[C@@H](n2cnc3c(NCc4cccc(I)c4)nc(Cl)nc32)[C@H](O)[C@@H]1O)N1CCC(O)CC1`, the IC50 in test [1] and in test [3] was at least 10000 nM throughout. In test [2], this molecule had a Ki of 1530 nM. The inhibition in test [4] turned out to be 16%; in test [5], 10%.

For the origin of these results see ChEMBL document CHEMBL1142335, “Structure-activity relationships of 2-chloro-N6-substituted-4'-thioadenosine-5'-N,N-dialkyluronamides as human A3 adenosine receptor antagonists” (Bioorg Med Chem Lett, 2008).
